In ChEMBL document CHEMBL3992483, “Traceless Solid-Phase α-Hydroxytropolone Synthesis” (Medchemcomm, 2016):
Where “and” joins values, the source holds several entries; their conditions need not be identical. Equal entries are not always repeated.

Experiments:
[1] = test system: Human immunodeficiency virus 1; assay: Antiviral activity against HIV1 RF infected in human CEM-SS cells assessed as cytoprotective effect by measuring cell viability at 0.78 to 50 uM by XTT assay relative to control; assay type: functional
Method in brief: (§1)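 HIV-1 strain RF infection of CEM-SS cells. Samples dissolved at 10 mM in DMSO, tested at 2-fold dilutions from 50 µM down to 0.78 µM final, in duplicate. EC50 estimated by regression analysis.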

[2] = Inhibition of HIV1 RT-RNase H activity using 18-nucleotide 3'-fluorescein-labeled RNA/5'-dabsyl-labeled DNA hybrid after 10 mins by FRET assay; design: species or system Human immunodeficiency virus 1
[3] = test system: Human immunodeficiency virus 1; assay: Stabilization of HIV1 RT-RNase H by sypro-orange dye-based differential scanning fluorimetric analysis
Method in brief: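 Thermal shift of HIV RT RNase H in 20 mM HEPES pH 7.5, 10 mM MgCl2, 100 mM NaCl with Sypro Orange at 1:2000. 1 µL of 1 mM compound in DMSO added to 49 µL of this buffer. Heated 30 to 80 °C in 0.2 °C steps, read at ex 483 / em 568 nm. ΔTm determined, duplicate runs.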

CEM-SS = assay: (§2) Cytotoxicity against human CEM-SS cells assessed as reduction in cell viability by XTT assay; assay type: cell-based; details: cem-ss
Method in brief: (§3)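 Uninfected CEM-SS cells in the same plate as the HIV-1 RF infection assay. Compounds tested at 2-fold dilutions from 50 µM to 0.78 µM final, in duplicate. CC50 estimated by regression analysis.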

[4] = as §2; assay type: cell-based; details: CEM-SS cells; method in brief: as §3
[5] = test system: Human immunodeficiency virus 1; assay: Antiviral activity against HIV1 RF infected in human CEM-SS cells assessed as cytoprotective effect by measuring increase in cell viability by XTT assay; assay type: functional, cell-based; method in brief: as §1

Structure (SMILES) | Activity [1] [%] | IC50 [2] | ΔTm [3] | CC50 (CEM-SS) | CC50 [4] [µM] | EC50 [5] | EC50 ([5]; Human immunodeficiency virus 1, RF, CEM-SS) [µM]
Cc1cc(O)c(=O)c(O)cc1C(=O)c1ccc(-c2ccccc2)cc1 | <35 | 1 µM and 0.59 µM | 1.7 °C and 1.9 °C | 0.1 to 0.83 µM | 0.14 to 0.97 |  | 
Cc1cc(O)c(=O)c(O)cc1C(=O)c1ccccc1 | <35 | 0.32 µM and 0.22 µM | 2.5 °C and 2.9 °C | 2.6 to 8.8 µM and 7.2 to 8.8 µM |  |  | 
Cc1cc(O)c(=O)c(O)cc1C(=O)C1CCCCC1 | <35 | 0.52 µM and 0.21 µM | 2 °C and 2.4 °C | 2.7 to 7 µM | 2.3 to 3.1 |  | 
COC(=O)c1cc(O)c(=O)c(O)cc1C |  | 0.44 µM and 0.16 µM | 2.9 °C and 2.7 °C | 5.4 to 11 µM and 15 µM |  | 2.2 to 4.2 µM and 7.2 to 7.7 µM | 
CC(=O)c1cc(O)c(=O)c(O)cc1C |  | 0.57 µM and 0.29 µM | 2.3 °C and 2.9 °C | 7.7 to 24 µM and 20 to 21 µM |  | 2.8 to 5.2 µM and 6.5 to 7.3 µM | 
CCOC(=O)c1cc(O)c(=O)c(O)cc1C | <50 | 0.54 µM and 0.25 µM | 2.9 °C and 2.4 °C | 8.5 to 9.7 µM and 22 µM |  |  | 4.8 to 5.1
Cc1cc(O)c(=O)c(O)cc1-c1cccc2ccccc12 | <35 | 0.56 µM and 0.26 µM | 1 °C and 1.5 °C | 3.3 to 6.7 µM | 2.1 to 5.4 |  | 
Cc1cc(O)c(=O)c(O)cc1-c1ccc(C(F)(F)F)cc1 | <35 | 0.8 µM and 1.1 µM | 0.2 °C and 0.9 °C | 2.2 to 6.7 µM | 2.3 to 7.1 |  | 
Cc1cc(O)c(=O)c(O)cc1-c1ccccc1 | <35 | 0.25 µM and 0.39 µM | 2.2 °C and 1.5 °C | 5.6 to 7 µM and 2.5 to 3.7 µM |  |  | 
